Test results taken from ChEMBL document CHEMBL4689842, “EUbOPEN Chemogenomics Library wave 1” (2021).

Test system: HEK-293T
Assay: Multiplex assay against HEK293T;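 for Population Tubulin-Different-Phenotype (%): share of the cells with healthy nuclei that show this phenotype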
Assay type: toxicity, cell-based
Details: human
Summary of the method: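 Live cells were stained at seeding with Hoechst33342, BioTracker Green Microtubule Cytoskeleton Dye, MitoTracker Red and Annexin V Alexa Fluor 680, then imaged on a CQ1 microscope at 37°C and 5% CO2 after compound addition. CellPathfinder machine-learning gating split cells into Hoechst high-intensity objects or normal cells. Normal cells were split into healthy, pyknosed or fragmented nuclei, and pyknosed cells into mitotic or apoptotic. Tubulin, mitochondrial-mass and membrane-permeability phenotypes are per cents of healthy-nucleus cells.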

[1] = 12 h, 1 µM, compound concentration 1 uM, replicate 1
[2] = 12 h, 1 µM, compound concentration 1 uM, replicate 2
[3] = 12 h, 10 µM, compound concentration 10 uM, replicate 1
[4] = 12 h, 10 µM, compound concentration 10 uM, replicate 2
[5] = 24 h, 1 µM, compound concentration 1 uM, replicate 1
[6] = 24 h, 1 µM, compound concentration 1 uM, replicate 2
[7] = 24 h, 10 µM, compound concentration 10 uM, replicate 1
[8] = 24 h, 10 µM, compound concentration 10 uM, replicate 2
[9] = 48 h, 1 µM, compound concentration 1 uM, replicate 1
[10] = 48 h, 1 µM, compound concentration 1 uM, replicate 2
[11] = 48 h, 10 µM, compound concentration 10 uM, replicate 1
[12] = 48 h, 10 µM, compound concentration 10 uM, replicate 2

## CCCCCNC(=N)N/N=C/c1c[nH]c2ccc(OC)cc12.O=C(O)/C=C\C(=O)O [TEGASEROD MALEATE]
[1]
  Population Apoptotic (%): 45%
  Population Fragmented Nuclei (%): 20%
  Population Healthy Nuclei (%): 42%
  Population Hoechst High Intensity Objects (%): 16%
  Population Membrane Permeable-Phenotype (%): 4%
  Population Mitochondria Different-Phenotype (%): 88%
  Population Mitotic Cells (%): 54%
  Population Normal (%): 83%
  Population Pyknosed Nuclei (%): 36%
  Population Tubulin-Different-Phenotype (%): 52%
  Total Cell Count: 192
[2]
  Population Apoptotic (%): 24%
  Population Fragmented Nuclei (%): 4%
  Population Healthy Nuclei (%): 35%
  Population Hoechst High Intensity Objects (%): 1%
  Population Membrane Permeable-Phenotype (%): 9%
  Population Mitochondria Different-Phenotype (%): 50%
  Population Mitotic Cells (%): 75%
  Population Normal (%): 98%
  Population Pyknosed Nuclei (%): 59%
  Population Tubulin-Different-Phenotype (%): 48%
  Total Cell Count: 204
[3]
  Population Apoptotic (%): 51%
  Population Fragmented Nuclei (%): 27%
  Population Healthy Nuclei (%): 0%
  Population Hoechst High Intensity Objects (%): 27%
  Population Membrane Permeable-Phenotype (%): 0%
  Population Mitochondria Different-Phenotype (%): 0%
  Population Mitotic Cells (%): 48%
  Population Normal (%): 72%
  Population Pyknosed Nuclei (%): 72%
  Population Tubulin-Different-Phenotype (%): 0%
  Total Cell Count: 295
[4]
  Population Apoptotic (%): 96%
  Population Fragmented Nuclei (%): 15%
  Population Healthy Nuclei (%): 3%
  Population Hoechst High Intensity Objects (%): 29%
  Population Mitotic Cells (%): 3%
  Population Normal (%): 70%
  Population Pyknosed Nuclei (%): 81%
  Population Tubulin-Different-Phenotype (%): 100%
  Total Cell Count: 93
[5]
  Population Apoptotic (%): 46%
  Population Fragmented Nuclei (%): 15%
  Population Healthy Nuclei (%): 60%
  Population Hoechst High Intensity Objects (%): 13%
  Population Membrane Permeable-Phenotype (%): 1%
  Population Mitochondria Different-Phenotype (%): 83%
  Population Mitotic Cells (%): 53%
  Population Normal (%): 86%
  Population Pyknosed Nuclei (%): 23%
  Population Tubulin-Different-Phenotype (%): 46%
  Total Cell Count: 196
[6]
  Population Apoptotic (%): 24%
  Population Fragmented Nuclei (%): 4%
  Population Healthy Nuclei (%): 54%
  Population Hoechst High Intensity Objects (%): 3%
  Population Membrane Permeable-Phenotype (%): 7%
  Population Mitochondria Different-Phenotype (%): 46%
  Population Mitotic Cells (%): 75%
  Population Normal (%): 96%
  Population Pyknosed Nuclei (%): 40%
  Population Tubulin-Different-Phenotype (%): 43%
  Total Cell Count: 260
[7]
  Population Apoptotic (%): 54%
  Population Fragmented Nuclei (%): 31%
  Population Healthy Nuclei (%): 0%
  Population Hoechst High Intensity Objects (%): 35%
  Population Membrane Permeable-Phenotype (%): 100%
  Population Mitochondria Different-Phenotype (%): 100%
  Population Mitotic Cells (%): 45%
  Population Normal (%): 64%
  Population Pyknosed Nuclei (%): 68%
  Population Tubulin-Different-Phenotype (%): 0%
  Total Cell Count: 288
[8]
  Population Apoptotic (%): 97%
  Population Fragmented Nuclei (%): 25%
  Population Healthy Nuclei (%): 27%
  Population Hoechst High Intensity Objects (%): 13%
  Population Membrane Permeable-Phenotype (%): 23%
  Population Mitochondria Different-Phenotype (%): 9%
  Population Mitotic Cells (%): 2%
  Population Normal (%): 86%
  Population Pyknosed Nuclei (%): 46%
  Population Tubulin-Different-Phenotype (%): 85%
  Total Cell Count: 89
[9]
  Population Fragmented Nuclei (%): 9%
  Population Healthy Nuclei (%): 77%
  Population Hoechst High Intensity Objects (%): 8%
  Population Membrane Permeable-Phenotype (%): 0%
  Population Mitochondria Different-Phenotype (%): 38%
  Population Normal (%): 91%
  Population Pyknosed Nuclei (%): 12%
  Population Tubulin-Different-Phenotype (%): 30%
  Total Cell Count: 290
[10]
  Population Apoptotic (%): 33%
  Population Fragmented Nuclei (%): 7%
  Population Healthy Nuclei (%): 78%
  Population Hoechst High Intensity Objects (%): 4%
  Population Membrane Permeable-Phenotype (%): 5%
  Population Mitochondria Different-Phenotype (%): 21%
  Population Mitotic Cells (%): 66%
  Population Normal (%): 95%
  Population Pyknosed Nuclei (%): 14%
  Population Tubulin-Different-Phenotype (%): 42%
  Total Cell Count: 411
[11]
  Population Apoptotic (%): 58%
  Population Fragmented Nuclei (%): 36%
  Population Healthy Nuclei (%): 0%
  Population Hoechst High Intensity Objects (%): 31%
  Population Membrane Permeable-Phenotype (%): 0%
  Population Mitochondria Different-Phenotype (%): 0%
  Population Mitotic Cells (%): 41%
  Population Normal (%): 68%
  Population Pyknosed Nuclei (%): 63%
  Population Tubulin-Different-Phenotype (%): 0%
  Total Cell Count: 277
[12]
  Population Apoptotic (%): 100%
  Population Fragmented Nuclei (%): 32%
  Population Healthy Nuclei (%): 47%
  Population Hoechst High Intensity Objects (%): 6%
  Population Membrane Permeable-Phenotype (%): 17%
  Population Mitochondria Different-Phenotype (%): 28%
  Population Mitotic Cells (%): 0%
  Population Normal (%): 93%
  Population Pyknosed Nuclei (%): 20%
  Population Tubulin-Different-Phenotype (%): 65%
  Total Cell Count: 79
